These results are taken from ChEMBL document CHEMBL1146132, “Synthesis and activity of small molecule GPR40 agonists” (Bioorg Med Chem Lett, 2006).

For experiment [1], the target named is T1, Free fatty acid receptor 1 (Homo sapiens, UniProt O14842). The experiment in a line: Agonist potency at human GPR40 expressed in CHO cells. Type of experiment: functional, cell-based. Summed up:
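Ten-point dose–response in CHO cells stably expressing human GPR40. Receptor activation was read out by a Gal4/Elk1/luciferase reporter gene. Potency was taken from the curve and reported as pEC50.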

Experiment [2] concerns the target T1, Free fatty acid receptor 1. The experiment can be described thus: Agonist potency at human GPR40 expressed in CHO cells relative to standard by luciferase reporter gene assay. The experiment is classed as functional, cell-based.

Some results are limits rather than exact numbers.

T1 sequence (O14842 whole entry, the tested form may be a part): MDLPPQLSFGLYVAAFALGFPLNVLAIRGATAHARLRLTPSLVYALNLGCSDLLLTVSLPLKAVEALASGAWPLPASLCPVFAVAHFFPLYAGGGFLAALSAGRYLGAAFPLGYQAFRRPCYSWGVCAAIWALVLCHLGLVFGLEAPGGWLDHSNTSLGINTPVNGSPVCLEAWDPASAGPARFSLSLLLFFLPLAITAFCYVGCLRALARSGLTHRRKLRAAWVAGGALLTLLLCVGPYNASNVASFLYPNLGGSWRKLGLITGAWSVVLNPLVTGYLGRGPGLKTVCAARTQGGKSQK

Take `O=C(O)CCc1ccc(NCc2cccc(Oc3ccccc3)c2)cc1` [GW9508]: the 50% effective concentration (EC50) in experiment [1] is 64.6 nM. The same molecule displayed a %max in experiment [2] of 86%.

Turning to `CC(C)NC(=O)CCc1ccc(NCc2cccc(Oc3ccccc3)c2)cc1`, the EC50 in experiment [1] was 39.8 nM. The molecule also yielded a %max in experiment [2] of 66%.

`CC(Cc1ccc(NCc2cccc(Oc3ccccc3)c2)cc1)C(=O)O` (configuration not stated) gave a 50% effective concentration (EC50) in experiment [1] of 100 nM. For the same molecule, the %max in experiment [2] was 70%.

Regarding `Cc1nc(-c2ccc(C(F)(F)F)cc2)sc1CNc1ccc([C@H]2C[C@@H]2C(=O)N(C)C)cc1`, the EC50 in experiment [1] is 66.1 nM. The %max in experiment [2] came out at 49%.

`CNC(=O)CCc1ccc(NCc2cccc(Oc3ccccc3)c2)cc1` showed an EC50 in experiment [1] of 49 nM. Moreover, in experiment [2], the %max was 67%.

As to `Cc1nc(-c2ccc(C(F)(F)F)cc2)sc1CNc1ccc(OCC(=O)O)cc1`, in experiment [1], a half-maximal effect (EC50) was put at 288 nM. Also, in experiment [2], the %max worked out at 100%.

Regarding `O=C(O)CCCc1ccc(NCc2cccc(Oc3ccccc3)c2)cc1`, the concentration for a half-maximal effect (EC50) in experiment [1] was 1120 nM. This molecule also gave a %max in experiment [2] of 59%.

Molecule `O=C(O)c1ccc(NCc2cccc(Oc3ccccc3)c2)cc1` showed an EC50 in experiment [1] above 10000 nM. The %max in experiment [2] is 86%.

For the molecule `CC(C)NC(=O)[C@H]1C[C@@H]1c1ccc(NCc2cccc(Oc3ccccc3)c2)cc1`, the EC50 in experiment [1] was 12.6 nM. This molecule registered a %max in experiment [2] of 62%.

Take `Cc1nc(-c2ccc(C(F)(F)F)cc2)sc1CNc1ccc(CCC(N)=O)cc1`: the EC50 in experiment [1] is 12.9 nM. In experiment [2], this molecule registered a %max of 88%.

`O=C(O)[C@H]1C[C@@H]1c1ccc(NCc2cccc(Oc3ccccc3)c2)cc1` (stereo in doubt; 14A) [listing 1 of 2 here] gave a concentration for a half-maximal effect (EC50) in experiment [1] of 12.3 nM.

In turn, `O=C(CCc1ccc(NCc2cccc(Oc3ccccc3)c2)cc1)N1CCCC1` showed a 50% effective concentration (EC50) in experiment [1] of 115 nM. In experiment [2], this molecule gave a %max of 46%.

In experiment [1], `Cc1nc(-c2ccc(C(F)(F)F)cc2)sc1CNc1ccc(CCC(=O)O)cc1` had an EC50 of 67.6 nM. In addition, the %max in experiment [2] is 108%.

`O=C(O)[C@H]1C[C@@H]1c1ccc(NCc2cccc(Oc3ccccc3)c2)cc1` (stereo in doubt; 10A) [listing 1 of 2 here] came in with a %max in experiment [2] of 72%.

`Cc1nc(-c2ccc(C(F)(F)F)cc2)sc1CNc1ccc(CCCC(=O)O)cc1` had an EC50 in experiment [1] above 10000 nM. The %max in experiment [2] turned out to be 44%.

Regarding `Cc1nc(-c2ccc(C(F)(F)F)cc2)sc1CNc1ccc([C@H]2C[C@@H]2C(=O)NO)cc1`, the EC50 in experiment [1] was 6.92 nM. The %max in experiment [2] was found to be 78%.

In experiment [2], `Cc1nc(-c2ccc(C(F)(F)F)cc2)sc1CNc1ccc([C@H]2C[C@@H]2C(=O)NC(C)C)cc1` (stereo in doubt; 24B) [listing 1 of 2 here] came in with a %max of 71%.

Consider `Cc1nc(-c2ccc(C(F)(F)F)cc2)sc1CNc1ccc(CCC(=O)NC(C)C)cc1`, for which the EC50 in experiment [1] was 100 nM. This molecule also gave a %max in experiment [2] of 84%.

Molecule `Cc1nc(-c2ccc(C(F)(F)F)cc2)sc1CNc1ccc([C@H]2C[C@@H]2C(=O)NC2CCC2)cc1` had an EC50 in experiment [1] of 9.12 nM. The molecule also registered a %max in experiment [2] of 55%.

Regarding `O=C(O)[C@H]1C[C@@H]1c1ccc(NCc2cccc(Oc3ccccc3)c2)cc1` (stereo in doubt; 14A) [listing 2 of 2 here], in experiment [2], the %max stood at 88%.

`O=C(O)CSc1ccc(NCc2cccc(Oc3ccccc3)c2)cc1` showed an EC50 in experiment [1] of 324 nM. The %max in experiment [2] stood at 84%.

In experiment [1], `NC(=O)CCc1ccc(NCc2cccc(Oc3ccccc3)c2)cc1` had a 50% effective concentration (EC50) of 51.3 nM. The molecule further had a %max in experiment [2] of 68%.

In experiment [1], `Cc1nc(-c2ccc(C(F)(F)F)cc2)sc1CNc1ccc(CC(=O)O)cc1` showed a half-maximal effective concentration (EC50) above 10000 nM. Moreover, the %max in experiment [2] came to 18%.

Take `O=C(O)[C@@H]1C[C@H]1c1ccc(NCc2cccc(Oc3ccccc3)c2)cc1`: the concentration giving a half-maximal response (EC50) in experiment [1] was 562 nM. The molecule also had a %max in experiment [2] of 64%.

For the molecule `Cc1nc(-c2ccc(C(F)(F)F)cc2)sc1CNc1ccc([C@H]2C[C@@H]2C(=O)NC(C)C)cc1` (stereo in doubt; 22B) [listing 1 of 2 here], a half-maximal effect in experiment [1] (EC50) was put at 14.1 nM.

For the molecule `Cc1nc(-c2ccc(C(F)(F)F)cc2)sc1CNc1ccc([C@H]2C[C@@H]2C(=O)O)cc1` (stereo in doubt; 10B) [listing 1 of 2 here], in experiment [1], it took 2.45 nM to reach a half-maximal effect (EC50). This EC50 lies about 5.8-fold lower than the previous one.

`Cc1nc(-c2ccc(C(F)(F)F)cc2)sc1CNc1ccc([C@H]2C[C@@H]2C(N)=O)cc1`: it took 4.47 nM to reach a half-maximal effect in experiment [1] (EC50). For the same molecule, in experiment [2], the %max was found to be 80%.

Turning to `CC(CC(=O)O)c1ccc(NCc2cccc(Oc3ccccc3)c2)cc1` (configuration not stated), the EC50 in experiment [1] was 126 nM. The %max in experiment [2] is 83%.

In turn, `Cc1nc(-c2ccc(C(F)(F)F)cc2)sc1CNc1ccc(CC(C)C(=O)O)cc1` (configuration not stated) had an EC50 in experiment [1] of 355 nM. The molecule also showed a %max in experiment [2] of 100%.

`O=C(O)COc1ccc(NCc2cccc(Oc3ccccc3)c2)cc1` gave an EC50 in experiment [1] of 2040 nM. For the same molecule, the %max in experiment [2] came to 84%.

With `O=C(O)Cc1ccc(NCc2cccc(Oc3ccccc3)c2)cc1`, the EC50 in experiment [1] is above 10000 nM. This molecule gave a %max in experiment [2] of 36%.

Consider `Cc1nc(-c2ccc(C(F)(F)F)cc2)sc1CNc1ccc([C@H]2C[C@@H]2C(=O)NC(C)C)cc1` (stereo in doubt; 24B) [listing 2 of 2 here], for which the midpoint of the response in experiment [1], the EC50, lay at 11 nM.

`Cc1nc(-c2ccc(C(F)(F)F)cc2)sc1CNc1ccc([C@H]2C[C@@H]2C(=O)O)cc1` (stereo in doubt; 10B) [listing 2 of 2 here] showed a %max in experiment [2] of 81%.

On to `O=C(NO)[C@H]1C[C@@H]1c1ccc(NCc2cccc(Oc3ccccc3)c2)cc1`, for which a half-maximal response in experiment [1] (EC50) required 14.8 nM. In experiment [2], this molecule had a %max of 90%.

As for `Cc1nc(-c2ccc(C(F)(F)F)cc2)sc1CNc1ccc([C@@H]2C[C@@H]2C(=O)O)cc1`, in experiment [1], the half-maximal effective concentration (EC50) was 302 nM. This molecule showed a %max in experiment [2] of 68%.

In turn, `Cc1nc(-c2ccc(C(F)(F)F)cc2)sc1CNc1ccc([C@H]2C[C@@H]2C(=O)O)cc1` (stereo in doubt; 14B) [listing 1 of 2 here] showed a concentration for a half-maximal effect (EC50) in experiment [1] of 4.9 nM.

In the case of `Cc1nc(-c2ccc(C(F)(F)F)cc2)sc1CNc1ccc(C(=O)O)cc1`, the EC50 in experiment [1] was above 10000 nM. For the same molecule, the %max in experiment [2] was 10%.

Regarding `CN(C)C(=O)CCc1ccc(NCc2cccc(Oc3ccccc3)c2)cc1`, the EC50 in experiment [1] was 174 nM. For the same molecule, the %max in experiment [2] was 50%.

Molecule `Cc1nc(-c2ccc(C(F)(F)F)cc2)sc1CNc1ccc([C@H]2C[C@@H]2C(=O)NC2CCNC2)cc1` (some centres not stated) gave an EC50 in experiment [1] of 204 nM. The molecule further registered a %max in experiment [2] of 52%.

On to `Cc1nc(-c2ccc(C(F)(F)F)cc2)sc1CNc1ccc([C@H]2C[C@@H]2C(=O)NC(C)C)cc1` (stereo in doubt; 22B) [listing 2 of 2 here], for which the %max in experiment [2] came out at 69%.

In experiment [1], `O=C(O)/C=C/c1ccc(NCc2cccc(Oc3ccccc3)c2)cc1` gave an EC50 of 145 nM. In experiment [2], this molecule displayed a %max of 76%.

In the case of `CC(C)(Oc1ccc(NCc2cccc(Oc3ccccc3)c2)cc1)C(=O)O`, the EC50 in experiment [1] is above 10000 nM. In experiment [2], this molecule showed a %max of 14%.

Molecule `Cc1nc(-c2ccc(C(F)(F)F)cc2)sc1CNc1ccc([C@H]2C[C@@H]2C(=O)O)cc1` (stereo in doubt; 14B) [listing 2 of 2 here] showed a %max in experiment [2] of 89%.

With `Cc1nc(-c2ccc(C(F)(F)F)cc2)sc1CNc1ccc(C(C)CC(=O)O)cc1` (configuration not stated), the half-maximal effective concentration (EC50) in experiment [1] was 58.9 nM. For the same molecule, the %max in experiment [2] stood at 109%.

On to `O=C(O)[C@H]1C[C@@H]1c1ccc(NCc2cccc(Oc3ccccc3)c2)cc1` (stereo in doubt; 10A) [listing 2 of 2 here], for which it took 13.5 nM to reach a half-maximal effect in experiment [1] (EC50).

In experiment [1], `Cc1nc(-c2ccc(C(F)(F)F)cc2)sc1CNc1ccc([C@H]2C[C@@H]2C(=O)N[C@H](C)c2ccccc2)cc1` had an EC50 of 53.7 nM. This molecule had a %max in experiment [2] of 42%.

In turn, `Cc1nc(-c2ccc(C(F)(F)F)cc2)sc1CNc1ccc(/C=C/C(=O)O)cc1` showed a 50% effective concentration (EC50) in experiment [1] of 36.3 nM. Also, in experiment [2], the %max was found to be 95%.
